Source: PubChem
In the library only some 4.1% were active in any assay of this set; here they are far more common.
Cl transport mod = KCC2 (human) Cl- transport modulation; Q9H2X9; B-score of Tl+ flux slope (higher = more flux/activation; lower = inhibition) at 10 µM; 190,000 compounds, 2.2% hits; AID 1456; KCC2 cells, thallium flux FluoZin-2 fluorescence;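 active means thallium flux slope and its plate-corrected score both differing from the plate sample mean at a set confidence after two filtering rounds, in either direction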;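 further: slope of fluorescence scaled to starting intensity during 10 to 20 s after thallium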
Target sequence (Q9H2X9 whole entry, looked up): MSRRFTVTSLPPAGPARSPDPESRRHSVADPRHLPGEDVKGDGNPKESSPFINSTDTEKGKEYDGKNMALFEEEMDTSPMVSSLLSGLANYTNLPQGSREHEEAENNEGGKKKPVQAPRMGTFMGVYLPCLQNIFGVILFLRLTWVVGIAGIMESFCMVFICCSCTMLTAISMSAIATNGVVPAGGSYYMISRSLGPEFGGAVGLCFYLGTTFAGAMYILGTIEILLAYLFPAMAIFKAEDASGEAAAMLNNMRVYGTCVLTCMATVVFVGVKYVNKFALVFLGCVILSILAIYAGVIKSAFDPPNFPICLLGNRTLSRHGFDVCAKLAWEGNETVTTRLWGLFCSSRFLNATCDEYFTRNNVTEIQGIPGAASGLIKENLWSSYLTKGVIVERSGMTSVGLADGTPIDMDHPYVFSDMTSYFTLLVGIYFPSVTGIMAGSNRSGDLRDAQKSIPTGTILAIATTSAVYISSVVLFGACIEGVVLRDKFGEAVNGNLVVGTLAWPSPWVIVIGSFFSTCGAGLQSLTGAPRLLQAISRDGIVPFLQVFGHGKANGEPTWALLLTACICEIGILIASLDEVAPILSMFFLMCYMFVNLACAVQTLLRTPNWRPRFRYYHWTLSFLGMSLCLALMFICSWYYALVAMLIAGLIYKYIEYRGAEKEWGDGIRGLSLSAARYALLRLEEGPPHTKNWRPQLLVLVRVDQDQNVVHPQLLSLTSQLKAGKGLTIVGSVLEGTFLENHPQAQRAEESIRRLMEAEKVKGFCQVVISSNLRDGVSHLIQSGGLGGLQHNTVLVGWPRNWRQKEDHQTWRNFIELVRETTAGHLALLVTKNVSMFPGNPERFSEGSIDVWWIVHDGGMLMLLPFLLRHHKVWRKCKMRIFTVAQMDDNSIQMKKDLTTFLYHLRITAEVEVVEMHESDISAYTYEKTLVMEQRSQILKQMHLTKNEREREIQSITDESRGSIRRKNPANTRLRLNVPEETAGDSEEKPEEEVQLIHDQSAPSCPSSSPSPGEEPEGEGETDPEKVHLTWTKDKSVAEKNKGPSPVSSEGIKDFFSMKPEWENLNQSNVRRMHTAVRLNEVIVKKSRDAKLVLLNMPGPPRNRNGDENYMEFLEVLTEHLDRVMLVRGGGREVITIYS
KCNK3 inh = human KCNK3 channel inhibition, primary screen; O14649; CHO-KCNK3 thallium flux, FluxOR fluorescence; stronger effect = lower value; B-score at 10 µM; 340,000 compounds, 0.84% hits;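 active means B-score under library mean minus 4 SD, starting fluorescence ratio at most library mean plus 5 SD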;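 further: more negative B-score means stronger inhibition of thallium flux through KCNK3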
hERG rescue = compounds protecting human hERG from proarrhythmic drug block | CHO-hERG, FluxOR thallium flux, dofetilide IC70 present | activation (rescue from dofetilide block), less the hit threshold, % at 10 µM | 310,000 compounds, 0.51% hits | Q12809;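 active means activation above the mean of controls blocked by dofetilide plus 5 SD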;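 further: thallium influx through hERG after potassium depolarization seen as dye fluorescence rise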
KCNQ1 act = potentiates or activates the human KCNQ1 potassium channel | AID 2648 | 310,000 compounds, 0.35% hits | B-score at 10 µM | P51787 | CHO-K1 KCNQ1, thallium flux FluxOR fluorescence; stronger effect = higher value;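 active means fluorescence ratio B-score, a plate-corrected score, at least three library SD, with initial intensity B-score within 5 SD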
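Test system: CHO-K1 cells stably expressing KCNQ1 / Medium: assay buffer / Also added: depolarizing K+/Tl+ stimulus, K2SO4 and Tl2SO4 each 12.5 mM in 5x stock / Incubation: 90 min dye loading and 20 min compound exposure, both at room temperature / Signal: thallium influx via FluxOR fluorescence, kinetic imaging / Evaluation: B score of baseline-normalized fluorescence ratio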
KCNK9 inh = blocks the human KCNK9 two-pore domain potassium channel; 310,000 compounds, 1.2% hits; B-score at 10 µM; HEK293 KCNK9, FluxOR thallium flux fluorescence; stronger effect = lower value;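 active means ratio B-score over 3 SD below the library mean, with starting fluorescence within 5 SD of its mean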;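 further: negative B-score means less thallium flux so channel inhibition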
KCNQ1 inh = inhibitors of human KCNQ1 potassium channel | P51787 | 310,000 compounds, 1.3% hits | CHO-K1 KCNQ1, FluxOR thallium flux fluorescence; stronger effect = higher value | B-score at 10 µM;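 active means compounds whose thallium flux B-score, printed positive for inhibition, exceeds three library SD while starting fluorescence stays within three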;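 further: channel opened by potassium depolarization with thallium stimulus after 20 min compound exposure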
KCC2 sec1 = confirmation of human KCC2 transport modulators; shares compounds with Cl transport mod; HEK293-KCC2, thallium flux, FluoZin2 fluorescence; stronger effect = higher value; normalised thallium flux (F/F0 slope) at 10 µM; 3,700 compounds, 15% hits; AID 1713;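 active means thallium flux slope above the same plate's solvent-only control mean plus 3 SD; inconclusive means the two replicate wells disagree; inactive means no significant difference from solvent-only control wells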
KCC2 bumet counter = thallium flux persisting under bumetanide in KCC2 cells, counter-screen secondary assay | shares compounds with Cl transport mod | HEK293-KCC2 + bumetanide/ouabain, thallium flux FluoZin2; stronger effect = higher value | normalized thallium flux at 10 µM | 3,700 compounds, 49% hits | AID 1714;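 active means thallium entry rate above the same plate's blocked-transporter control wells by more than 3 SD; inconclusive means the two repeat wells disagree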;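 further: raw slope of fluorescence over initial fluorescence between 10 and 20 s after thallium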
KCC2 secondary2 = KCC2 (human) modulation, second secondary assay; shares compounds with Cl transport mod; HEK293-KCC2, thallium flux FluoZin2 fluorescence; actives lie on both sides; F/F0 rise rate, 10–20 s post-thallium; normalized thallium flux at 10 µM; 3,700 compounds, 23% hits;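 active means thallium flux slope more than 3 SD above or below the plate's solvent-only control mean, mostly below; inconclusive means the two repeat wells disagreed; inactive means no significant shift from solvent-only controls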;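 further: raw slope with 0.1% DMSO as baseline and bumetanide as block control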
HEK counter1 = acts in parental HEK cells, KCC2 counter-screen. shares compounds with Cl transport mod. HEK293 parental cells, thallium flux FluoZin2, ouabain; baseline-ratio fluorescence slope, 10–20 s after thallium. thallium flux rate (normalised fluorescence) at 10 µM. 3,700 compounds, 46% hits. AID 1716;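 active means thallium flux rate significantly above the same plate's solvent-only control wells, beyond their mean plus 3 SD; inconclusive means the two replicate wells gave conflicting results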
KCC2 ouabain = modulates human KCC2 on retest with ouabain | 3,700 compounds, 48% hits | shares compounds with Cl transport mod | raw Tl+ flux slope (below DMSO = inhibition, above = activation) at 10 µM | HEK293-KCC2, thallium flux FluoZin2 fluorescence; bidirectional: low = inhibitor, high = activator;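 active means thallium flux slope beyond 3 SD from same-plate DMSO control mean in most replicates, usually higher, sometimes lower; inconclusive means repeat tests gave conflicting results; inactive means no significant difference from controls in most replicates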;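 further: slope of initial-normalized fluorescence between seconds 10 and 20 after thallium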
HEK counter2 = parental HEK flux effect, counter-screen 2; shares compounds with Cl transport mod; HEK293 parental, thallium flux FluoZin-2 fluorescence slope; thallium flux slope at 10 µM; 3,700 compounds, 33% hits;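 active means thallium flux slope above the same plate's solvent-control mean plus 3 SD in both duplicate wells; inconclusive means duplicate wells that disagreed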;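 further: run without ouabain in cells lacking the KCC2 cotransporter; slope of fluorescence scaled to its starting value between 10 and 20 s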
Active calls of the source: *.

What do the screens show for `Cc1ccnc2nc(C(=O)OCC(=O)N3CC(C)CC(C)C3)nn12` (configuration not stated)?
KCNK3 inh: inactive

What do the screens show for `CCC(C)CCN1C(Nc2ccccc2)=NC[C@@H]1C` (some centres not stated)?
KCNK3 inh: inactive; hERG rescue: 2.1; KCNQ1 act: inactive; KCNK9 inh: inactive; KCNQ1 inh: inactive

How did CC1CC(C)CN(C(=O)COC(=O)COc2ccccc2C#N)C1 (configuration not stated) do in these assays?
KCNK3 inh: inactive

How did COc1ccc(/C(N)=N/OC(=O)CC2CCCCC2)cc1 do in these assays?
KCNK3 inh: inactive; hERG rescue: -6.0; KCNQ1 act: inactive; KCNK9 inh: inactive; KCNQ1 inh: inactive

How did CC(C)Nc1oc(Cc2cccc3ccccc23)nc1C#N do in these assays?
Cl transport mod: -4.51*; KCNK3 inh: inactive; hERG rescue: -8.7; KCNQ1 act: inactive; KCNK9 inh: inactive; KCNQ1 inh: inactive; KCC2 sec1: 0.00677; KCC2 bumet counter: 0.00551; KCC2 secondary2: inconclusive; HEK counter1: inconclusive; KCC2 ouabain: 0.0137*; HEK counter2: 0.0115

Results for COC(=O)c1ccccc1NC(=S)NC(NC(=O)COc1ccccc1)C(Cl)(Cl)Cl (configuration not stated) ?
KCNK3 inh: inactive; hERG rescue: -3.4; KCNQ1 act: inactive; KCNK9 inh: inactive; KCNQ1 inh: inactive; KCC2 sec1: 0.00783; KCC2 bumet counter: inconclusive; KCC2 secondary2: 0.0307; HEK counter1: inconclusive; KCC2 ouabain: 0.0248*; HEK counter2: 0.0111

How did Cc1ccc(C(=O)NCCC(=O)N2CCCC2)cc1 do in these assays?
KCNK3 inh: inactive; hERG rescue: -17.4; KCNQ1 act: inactive; KCNK9 inh: inactive; KCNQ1 inh: inactive

What do the screens show for `CCOC(=O)c1c(N)sc(-c2ccccc2)c1C`?
Cl transport mod: 0.503; KCNK3 inh: inactive; hERG rescue: -10.4; KCNQ1 act: inactive; KCNK9 inh: inactive; KCNQ1 inh: inactive

Results for O=C(OCC(=O)c1ccc(Cl)s1)c1cnccn1 ?
KCNK3 inh: inactive; hERG rescue: -12.2; KCNQ1 act: inactive; KCNK9 inh: inactive; KCNQ1 inh: inactive

Results for O=C(NCCOc1ccccc1F)c1ccccc1SCc1ccc(F)cc1 ?
Cl transport mod: -6.24*; KCNK3 inh: inactive; hERG rescue: -8.3; KCNQ1 act: inactive; KCNK9 inh: inactive; KCNQ1 inh: inactive; KCC2 sec1: 0.00941; KCC2 bumet counter: 0.00702; KCC2 secondary2: 0.0221*; HEK counter1: 0.00583; KCC2 ouabain: 0.0122*; HEK counter2: 0.00902
